How the values were obtained:
Hepatitis C virus [1] = test: Antiviral activity in HCV 1b infected in HUH 7-lunet cells after 3 days by Dual-Glo luciferase assay; assay type: functional, cell-based, Hepacivirus hominis; conditions: genotype 1b, Huh-7, 72 h
Summary of the method: (§1)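 Multiplex replicon assay in HUH 7-lunet cells carrying a genotype 1b replicon (I389luc-ubi-neo/NS3-3′/ET) or a 2a JFH-1 replicon (2aLucNeo-25). Cells kept in DMEM with GlutaMAX, 10% non-heat-inactivated FBS, 1 mg/mL G-418 and nonessential amino acids. 1600 cells/well (384-well) given serial dilutions. After three days, Renilla luciferase read by Dual-Glo.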

[2] = Inhibition of PI4K3alpha (unknown origin) assessed as hydrolysis of ATP for 60 mins by ADP-Glo kinase assay; design: species or system Homo sapiens
Summary of the method: (§2)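 ADP-Glo lipid kinase assay, 5 μL. Final enzyme: PI4K IIIβ 4 ng/μL, IIIα 2 ng/μL, IIα 2 ng/μL. Substrate PI/PS 50 μM, ATP 100 μM final. Inhibitors from 10 mM DMSO stocks. Run 60 min at 25 °C, ADP by luminescence.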

[3] = biological target: Phosphatidylinositol 4-kinase type 2-alpha (Homo sapiens, UniProt Q9BTU6); test: Inhibition of PI4K2alpha (unknown origin) assessed as hydrolysis of ATP for 60 mins by ADP-Glo kinase assay; summary of the method: as §2
Human rhinovirus sp. = test: Antirhinovirus activity in HRVM infected in H1-HeLa cells assessed as inhibition of virus-induced cytopathic effect after 3 days by Cell-Titer Glo viability assay; assay type: functional, organism-based; conditions: 72 h
Summary of the method: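 H1-HeLa cells in RPMI with 10% heat-inactivated FBS and antibiotics, premixed in batch with HRV1A, HRV14 and HRV16, each at 4× TCID90. Replicate 3-fold serial dilutions in DMSO transferred acoustically (384-well). Incubated three days at 33 °C. Cytopathic effect read as viability by CellTiter-Glo.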

[4] = Cytotoxicity against human HeLa cells; assay type: cell-based
Coxsackievirus B3 [5] = test: Anticoxsackie activity in CVB3 strain Nancy infected in human HeLa cells assessed as inhibition of virus-induced cytopathic effect after 4 hrs by XTT assay; assay type: functional, cell-based; conditions: Enterovirus B, 3 days, in the assay text read “after 3 days” for “after 4 hrs”
Summary of the method: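 HeLa cells seeded a day ahead (30000/well) in DMEM with L-glutamine, 2% FBS, penicillin/streptomycin. 3-fold serial compound dilutions in triplicate, 1 h preincubation, then CVB3 added at MOI 0.005 IU/cell. Incubated 3 days at 37 °C, 5% CO2. Viability by XTT over 4 h, absorbance of formazan read. EC50 by nonlinear regression of % viability vs log10 concentration.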

Hepatitis C virus [6] = test: Antiviral activity in HCV 2a JFH1 infected in HUH 7-lunet cells after 3 days by Dual-Glo luciferase assay; assay type: functional, cell-based, Hepacivirus hominis; conditions: subtype 2a JFH1, Huh-7, 72 h; summary of the method: as §1
Coxsackievirus B3 [7] = test: Anticoxsackie activity in CVB3 strain Nancy infected in human HeLa cells assessed as inhibition of virus-induced cytopathic effect after 3 days by XTT assay; conditions: Enterovirus B
[8] = Inhibition of PI4K3beta (unknown origin) assessed as hydrolysis of ATP for 60 mins by ADP-Glo kinase assay; design: species or system Homo sapiens; summary of the method: as §2

Phosphatidylinositol 4-kinase type 2-alpha, sequence (Q9BTU6 whole entry): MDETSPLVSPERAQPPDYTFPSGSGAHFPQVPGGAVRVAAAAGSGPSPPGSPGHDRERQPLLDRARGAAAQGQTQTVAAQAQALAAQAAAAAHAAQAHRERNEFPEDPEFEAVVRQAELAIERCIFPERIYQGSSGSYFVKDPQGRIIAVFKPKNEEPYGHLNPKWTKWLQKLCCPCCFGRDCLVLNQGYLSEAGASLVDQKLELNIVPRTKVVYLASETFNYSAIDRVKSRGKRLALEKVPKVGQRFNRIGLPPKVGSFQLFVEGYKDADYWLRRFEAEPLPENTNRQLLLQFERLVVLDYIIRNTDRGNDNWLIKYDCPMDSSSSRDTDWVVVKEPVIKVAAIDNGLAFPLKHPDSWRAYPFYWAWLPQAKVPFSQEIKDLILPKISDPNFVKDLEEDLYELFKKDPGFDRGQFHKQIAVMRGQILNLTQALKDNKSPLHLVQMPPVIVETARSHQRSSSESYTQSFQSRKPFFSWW

Compound | EC50 (Hepatitis C virus [1]) [µM] | IC50 [2] [µM] | IC50 [3] [µM] | EC50 (Human rhinovirus sp.) [µM] | CC50 [4] [µM] | EC50 (Coxsackievirus B3 [5]) [µM] | EC50 (Hepatitis C virus [6]) [µM] | EC50 (Coxsackievirus B3 [7]) [µM] | IC50 [8] [µM]
COc1ccc(-c2c(C)nc3c(NCCNC(C)=O)cc(Cl)nn23)cc1OC | 0.29 | 82.7 | > 100 | 1.09 | > 50 | 0.75 | 31.8 | – | –
COc1ccc(-c2c(C)nn3c(NCCNS(C)(=O)=O)cc(C)nc23)cc1OC | 0.91 | 29.3 | > 100 | 3 | > 50 | – | 42.5 | 1.43 | 0.12
COc1ccc(-c2c(C)nn3c(NCCN4CCOCC4)cc(C)nc23)cc1OC | 1.03 | – | – | 2.5 | – | 3.38 | > 44 | – | –
CC(=O)NCCNc1cc(Cl)nn2c(-c3ccc(F)c(C=O)c3)c(C)nc12 | 5.3 | > 100 | > 100 | 24.3 | > 50 | > 50 | 13.6 | – | 0.089
COc1ccc(-c2c(C)nc3c(NCCN4CCOCC4)ccnn23)cc1OC | 0.37 | 27.5 | > 100 | 0.88 | > 50 | 0.5 | 17.9 | – | 0.093
COc1ccc(-c2c(C)nn3c(NCCNC(=O)C(C)C)cc(C)nc23)cc1OC | 1.21 | 62.1 | > 100 | 1.62 | > 50 | 11 | > 44 | – | 0.12
C[C@@]1(O)[C@H](O)[C@@H](CO)O[C@H]1n1ccc2c(N)ncnc21 [BETA-2'-C-METHYL-7-DEAZA-ADENOSINE] | 0.21 | – | – | 5.1 | > 50 | – | 0.21 | – | –
COc1ccc(-c2c(C)nc3c(NCCNC(C)=O)ccnn23)cc1OC | 0.36 | 33.7 | > 100 | 2.9 | > 50 | 0.28 | 27.9 | – | 0.092
COc1ccc(-c2c(C)nc3c(N)cc(Cl)nn23)cc1OC | 0.21 | > 100 | > 100 | 0.89 | 1.75 | 0.023 | 26.5 | – | 0.083
COc1ccc(-c2c(C)nn3c(NCCNC(C)=O)cc(C)nc23)cc1OC | 1.03 | 59.5 | > 100 | 2.9 | > 50 | 1.23 | > 44 | – | 0.07
COc1ccc(-c2c(C)nn3c(NCCOC(C)=O)cc(C)nc23)cc1OC | 0.96 | 29.5 | > 100 | 1.38 | > 50 | 0.86 | > 44 | – | 0.067
